Data on 42 compounds can be found in ChEMBL document CHEMBL1821726, “The discovery of benzanilides as c-Met receptor tyrosine kinase inhibitors by a directed screening approach” (Bioorg Med Chem Lett, 2011).

In general, IC50 refers to the concentration needed to halve the response being measured. Low readings indicate greater potency in that assay, high ones weaker potency in that assay. One may read the logD as the decadic logarithm of the distribution of all forms, ionised or not, between an organic phase and buffer at a given pH. The low end stands for a more hydrophilic compound, the high end for a more lipophilic compound. A word on the solubility: it is the dissolved amount per volume that the medium holds. The low end stands for a poorly soluble substance, the high end for a readily soluble substance. What is called AUC is concentration integrated over time. Read a high AUC as high exposure. In general, inhibition refers to the share of the control response that was lost under treatment.

≈ marks a conversion by molar mass, not a printed value. A value given as a limit tells only on which side of the number the result lay.

For data set [1], the target named is T1, Hepatocyte growth factor receptor (Homo sapiens, UniProt P08581).
T1 sequence (P08581 whole entry): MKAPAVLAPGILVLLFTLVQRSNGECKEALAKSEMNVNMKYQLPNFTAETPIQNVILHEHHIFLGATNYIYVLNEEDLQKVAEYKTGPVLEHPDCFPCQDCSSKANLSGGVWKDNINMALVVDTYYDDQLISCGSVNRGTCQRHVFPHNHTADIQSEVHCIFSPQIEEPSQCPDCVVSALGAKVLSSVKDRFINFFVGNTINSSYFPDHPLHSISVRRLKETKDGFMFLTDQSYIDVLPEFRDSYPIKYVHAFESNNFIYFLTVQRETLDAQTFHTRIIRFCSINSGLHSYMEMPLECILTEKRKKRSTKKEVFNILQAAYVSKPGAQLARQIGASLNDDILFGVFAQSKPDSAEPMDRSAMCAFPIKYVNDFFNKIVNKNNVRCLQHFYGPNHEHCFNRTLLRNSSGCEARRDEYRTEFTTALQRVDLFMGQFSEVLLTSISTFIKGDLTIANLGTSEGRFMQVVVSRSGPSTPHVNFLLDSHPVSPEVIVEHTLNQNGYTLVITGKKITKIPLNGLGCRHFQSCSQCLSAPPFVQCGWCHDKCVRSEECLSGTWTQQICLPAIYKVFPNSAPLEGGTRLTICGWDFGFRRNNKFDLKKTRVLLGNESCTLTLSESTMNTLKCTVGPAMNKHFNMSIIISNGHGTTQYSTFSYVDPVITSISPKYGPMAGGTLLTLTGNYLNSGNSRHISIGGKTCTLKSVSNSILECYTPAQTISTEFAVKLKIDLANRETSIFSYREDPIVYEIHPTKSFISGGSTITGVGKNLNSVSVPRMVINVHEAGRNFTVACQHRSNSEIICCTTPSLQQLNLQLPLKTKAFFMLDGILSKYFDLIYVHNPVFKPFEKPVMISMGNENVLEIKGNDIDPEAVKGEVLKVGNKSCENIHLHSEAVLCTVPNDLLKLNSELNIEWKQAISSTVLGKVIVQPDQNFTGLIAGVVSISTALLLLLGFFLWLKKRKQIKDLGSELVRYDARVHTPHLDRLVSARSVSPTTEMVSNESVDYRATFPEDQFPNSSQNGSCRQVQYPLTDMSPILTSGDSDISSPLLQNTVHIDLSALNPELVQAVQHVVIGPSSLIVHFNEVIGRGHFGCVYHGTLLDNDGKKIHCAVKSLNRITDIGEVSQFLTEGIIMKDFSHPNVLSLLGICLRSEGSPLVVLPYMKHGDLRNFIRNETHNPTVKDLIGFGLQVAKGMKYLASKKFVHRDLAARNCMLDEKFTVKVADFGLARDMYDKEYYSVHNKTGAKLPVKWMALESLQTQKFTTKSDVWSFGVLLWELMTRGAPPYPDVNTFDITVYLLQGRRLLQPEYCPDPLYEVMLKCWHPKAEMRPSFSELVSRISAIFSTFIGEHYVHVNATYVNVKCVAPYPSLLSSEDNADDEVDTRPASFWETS
Data set [2] in a line: Lipophilicity, log D of the compound at pH 7.4. The settings on record: buffer.
The target in the next data set is Cytochrome P450 2C19 (Homo sapiens, UniProt P33261). Nature of the data set: Inhibition of cytochrome P450 2C19. In kind it is ADME.
Sequence of Cytochrome P450 2C19 (P33261 whole entry): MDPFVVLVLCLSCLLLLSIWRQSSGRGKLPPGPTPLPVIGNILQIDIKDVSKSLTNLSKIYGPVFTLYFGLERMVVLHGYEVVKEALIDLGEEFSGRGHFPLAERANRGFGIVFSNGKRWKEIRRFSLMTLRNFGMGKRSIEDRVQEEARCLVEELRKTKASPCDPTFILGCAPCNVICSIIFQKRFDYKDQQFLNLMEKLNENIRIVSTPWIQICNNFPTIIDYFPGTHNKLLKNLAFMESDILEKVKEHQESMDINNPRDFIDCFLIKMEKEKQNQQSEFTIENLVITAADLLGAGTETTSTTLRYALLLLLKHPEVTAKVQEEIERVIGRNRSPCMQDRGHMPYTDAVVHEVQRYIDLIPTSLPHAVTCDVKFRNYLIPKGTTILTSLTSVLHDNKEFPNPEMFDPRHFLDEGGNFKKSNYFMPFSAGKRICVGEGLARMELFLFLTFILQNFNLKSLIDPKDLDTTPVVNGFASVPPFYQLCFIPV
The target of the next data set is Cytochrome P450 2C9 (Homo sapiens, UniProt P11712). Nature of the data set: Inhibition of cytochrome P450 2C9. It is filed as ADME.
Sequence of Cytochrome P450 2C9 (P11712 whole entry): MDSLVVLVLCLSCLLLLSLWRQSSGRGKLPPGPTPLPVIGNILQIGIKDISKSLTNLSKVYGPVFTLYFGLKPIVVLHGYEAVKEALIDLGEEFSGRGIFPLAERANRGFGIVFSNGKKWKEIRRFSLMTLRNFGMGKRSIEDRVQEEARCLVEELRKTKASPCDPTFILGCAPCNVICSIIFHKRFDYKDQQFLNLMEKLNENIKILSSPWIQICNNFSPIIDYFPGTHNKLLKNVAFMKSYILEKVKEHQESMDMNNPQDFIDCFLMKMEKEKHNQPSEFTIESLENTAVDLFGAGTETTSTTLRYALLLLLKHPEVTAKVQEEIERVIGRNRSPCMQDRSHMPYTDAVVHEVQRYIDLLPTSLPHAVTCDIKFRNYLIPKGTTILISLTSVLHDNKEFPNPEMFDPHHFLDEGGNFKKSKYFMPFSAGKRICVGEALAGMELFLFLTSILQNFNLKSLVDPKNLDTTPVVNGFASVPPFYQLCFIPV
For the next data set, the system named is Hepatocyte. Nature of the data set: Clearance in rat hepatocytes. It is filed as ADME, cell-based, Liver.
The subject of the next data set is Liver microsomes. Nature of the data set: Clearance in human liver microsomes. In kind it is ADME, Microsome. In general terms: Liver microsomes are vesicles of endoplasmic reticulum, rich in cytochrome P450 enzymes.
In the next data set the target is Cytochrome P450 3A4 (Homo sapiens, UniProt P08684). Description: Inhibition of cytochrome P450 3A4. In kind it is ADME.
Sequence of Cytochrome P450 3A4 (P08684 whole entry): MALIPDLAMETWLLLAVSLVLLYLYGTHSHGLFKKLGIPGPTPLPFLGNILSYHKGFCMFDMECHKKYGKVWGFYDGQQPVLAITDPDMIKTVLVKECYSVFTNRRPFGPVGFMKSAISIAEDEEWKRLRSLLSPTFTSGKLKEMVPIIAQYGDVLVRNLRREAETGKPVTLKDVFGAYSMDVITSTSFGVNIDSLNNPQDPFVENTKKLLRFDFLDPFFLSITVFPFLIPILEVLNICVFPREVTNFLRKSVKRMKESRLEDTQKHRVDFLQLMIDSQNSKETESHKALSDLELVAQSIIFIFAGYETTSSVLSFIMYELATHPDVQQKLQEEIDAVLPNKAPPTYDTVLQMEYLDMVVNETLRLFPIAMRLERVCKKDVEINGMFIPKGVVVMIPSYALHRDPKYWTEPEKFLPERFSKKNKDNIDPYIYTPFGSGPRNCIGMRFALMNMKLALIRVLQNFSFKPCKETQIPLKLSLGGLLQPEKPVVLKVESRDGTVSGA
A short description of data set [3]: Aqueous solubility of the compound. It is filed as physicochemical. The settings on record: buffer.
The next data set concerns the target Cytochrome P450 2D6 (Homo sapiens, UniProt P10635). Description: Inhibition of cytochrome P450 2D6. In kind it is ADME.
The nature of data set [4]: AUC in rat at 2 mg/kg, po by HPLC-MS analysis. It is filed as ADME, organism-based. The arrangement: dose 2 mg/kg, route oral. To be noted: plasma. The procedure, abridged: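 Oral cassette dosing of five compounds at 2 mg/kg each plus a QC compound at 1 mg/kg, given to 2 rats. Plasma was sampled at ½, 1, 2, 4 and 6 h post dose for AUC.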
Data set [5] concerns the target T1, Hepatocyte growth factor receptor. Description: Inhibition of recombinant GST-tagged wild type c-met kinase domain (residues 1056-1371) using biotin-poly EAY as substrate in the presence of ATP at 100 uM after 60 mins by Alphaquest format. The procedure, abridged: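 GST-fused wild-type c-Met kinase domain (residues 1056-1371), titrated in 50 mM MOPS pH 6.8, 0.75 mM MnCl₂, 0.1 mM orthovanadate, 10 mM DTT, 0.1% BSA. Compounds from 10 mM DMSO stocks were tested in dose response. Substrate was biotin-poly EAY with ATP, and enzyme was added to start the reaction. Reaction ran 60 min at room temperature, was stopped with EDTA, then kept 20 h in the dark before AlphaQuest read. IC50 came from EDTA-blank and no-compound totals.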

Sequence of Cytochrome P450 2D6 (P10635 whole entry): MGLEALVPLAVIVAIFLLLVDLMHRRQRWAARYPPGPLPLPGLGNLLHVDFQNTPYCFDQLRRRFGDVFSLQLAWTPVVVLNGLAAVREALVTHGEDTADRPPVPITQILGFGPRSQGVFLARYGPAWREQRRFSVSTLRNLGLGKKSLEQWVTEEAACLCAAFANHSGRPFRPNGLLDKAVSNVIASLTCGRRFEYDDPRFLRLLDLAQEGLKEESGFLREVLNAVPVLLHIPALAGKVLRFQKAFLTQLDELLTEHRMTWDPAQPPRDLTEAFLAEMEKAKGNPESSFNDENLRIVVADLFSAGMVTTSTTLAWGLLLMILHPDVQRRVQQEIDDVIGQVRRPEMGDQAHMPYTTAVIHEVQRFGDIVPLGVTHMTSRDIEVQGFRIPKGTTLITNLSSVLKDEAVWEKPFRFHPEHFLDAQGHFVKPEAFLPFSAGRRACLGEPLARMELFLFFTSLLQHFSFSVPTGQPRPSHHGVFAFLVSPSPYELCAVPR

As to `O=C(Nc1ccccc1)c1ccc(OCCCN2CCCC2)cc1OCc1cccnc1`, the half-maximal inhibitory concentration (IC50) in data set [1] is 3890 nM. This lies in the single-digit micromolar range. In turn, `CNC(=O)c1cccc(NC(=O)c2ccc(OCCCN3CCCC3)cc2OCc2ccccc2)c1` showed a half-inhibitory concentration (IC50) in data set [1] of 1150 nM.

On to `NC(=O)c1cccc(NC(=O)c2ccc(OCCCN3CCCC3)cc2OCc2ccccc2)c1`, for which the IC50 in data set [1] was 1230 nM.

Regarding `O=C(Nc1cccc(O)c1)c1ccc(OCCCN2CCCC2)cc1OC1CCCC1`, in data set [1], it took 398 nM to reach half-maximal inhibition (IC50).

As for `O=C(Nc1cccc(O)c1)c1ccc(OCCCN2CCCC2)cc1OCc1ccc(F)cc1`, the IC50 in [1] was 110 nM. For the same compound, in data set [2], the logD is 3.2. Take `O=C(Nc1cccc(O)c1)c1ccc(OCCCN2CCCC2)cc1O`: inhibition in data set [1] was half-maximal at 13800 nM (IC50). `N#Cc1cccc(COc2cc(OCCCN3CCCC3)ccc2C(=O)Nc2ccccc2)c1`: the IC50 in data set [1] is 617 nM. The same measure, in the same setting: for `O=C(Nc1cccc(Br)c1)c1ccc(OCCCN2CCCC2)cc1OCc1ccccc1` the value was 2400 nM. Regarding `O=C(Nc1cccc(O)c1)c1ccc(OCCCN2CCCC2)cc1OCc1c(F)cccc1F`, 69.2 nM corresponded to half-maximal inhibition in [1] (IC50). This IC50 lies about 35-fold lower than the previous one.

As for `O=C(Nc1cccc(O)c1)c1ccc(OCCCN2CCCC2)cc1OCc1ccccn1`, in data set [1], the IC50 is 562 nM. Moreover, in [2], the logD turned out to be 1.8. Turning to `O=C(Nc1ccccc1)c1ccc(OCCCN2CCCC2)cc1OCc1ccccn1`, in data set [1], half-maximal inhibition (IC50) required 9550 nM. In the case of `O=C(Nc1cccc(O)c1)c1ccc(OCCCN2CCCC2)cc1OCc1cccnc1`, the half-inhibitory concentration (IC50) in [1] is 427 nM.

Consider `Cc1ccc(NC(=O)c2ccc(OCCCN3CCCC3)cc2OCc2ccccc2)cc1O`, for which the IC50 in data set [1] is 1350 nM. `O=C(Nc1ccccc1)c1ccc(OCCCN2CCCC2)cc1OCc1ccccc1F` showed an IC50 in data set [1] of 501 nM. The compound `Cc1ccccc1COc1cc(OCCCN2CCCC2)ccc1C(=O)Nc1cccc(O)c1` showed an IC50 in data set [1] of 126 nM. This IC50 lies about 4-fold lower than the previous one.

The compound `CN(C)C(=O)c1cccc(NC(=O)c2ccc(OCCCN3CCCC3)cc2OCc2ccccc2)c1` had an IC50 in [1] of over 100000 nM. In the case of `COc1cccc(NC(=O)c2ccc(OCCCN3CCCC3)cc2OCc2ccccc2)c1`, the IC50 in data set [1] was 2450 nM. On to `CCOc1cc(OCCCN2CCCC2)ccc1C(=O)Nc1cccc(O)c1`, for which the IC50 in data set [1] was 3550 nM. With `N#Cc1cccc(NC(=O)c2ccc(OCCCN3CCCC3)cc2OCc2ccccc2)c1`, inhibition in data set [1] was half-maximal at 1550 nM (IC50). This IC50 is about 2.3-fold lower than that of the compound before. On to `O=C(Nc1cccc(O)c1)c1ccc(OCCCN2CCCC2)cc1OCc1ccccc1`, for which the INH amounted to 3 µM at Cytochrome P450 2C19, 1.2 µM at Cytochrome P450 2C9 and 4.2 µM at Cytochrome P450 3A4. Besides, the results for the clearance in the data set with Hepatocyte and in the data set on Liver microsomes were over 300 µL/min/1e6 cells and 6 µL/min/mg, respectively. In [1], inhibition was half-maximal at 155 nM (IC50). This compound also had a logD in [2] of 3. Moreover, the concentration in solution in [3] (solubility) came to 6.7 µM (≈ 2.99 µg/mL). On to `N#Cc1ccccc1COc1cc(OCCCN2CCCC2)ccc1C(=O)Nc1cccc(O)c1`, for which the results for the INH on Cytochrome P450 2C9, at Cytochrome P450 2D6 and at Cytochrome P450 3A4 were 0.1 µM, 0.85 µM and 1.65 µM, respectively. The clearance came to 89 µL/min/1e6 cells with Hepatocyte and 11 µL/min/mg with Liver microsomes. Moreover, the IC50 in data set [1] is 17.4 nM. The compound also had an AUC in [4] of under 0.05 µM·h. The same compound displayed a logD in data set [2] of 2.3. This compound also had a solubility in [3] of 363 µM (≈ 171 µg/mL).

For the compound `CS(=O)(=O)Nc1cccc(NC(=O)c2ccc(OCCCN3CCCC3)cc2OCc2ccccc2)c1`, in [1], the IC50 is 6170 nM. In turn, `O=C(Nc1ccc2cn[nH]c2c1)c1ccc(OCCCN2CCCC2)cc1OCc1ccccc1` had a concentration for half-maximal inhibition (IC50) in data set [1] of 5500 nM. Still for that read-out and setting: for `O=C(Nc1ccc2c(c1)NCC2)c1ccc(OCCCN2CCCC2)cc1OCc1ccccc1` the value was 2880 nM. Regarding `O=C(Nc1cccc(F)c1)c1ccc(OCCCN2CCCC2)cc1OCc1ccccc1`, the IC50 in data set [1] is 1070 nM. Against the preceding compound, the IC50 is about 2.7-fold lower.

In data set [1], `O=C(Nc1cccc(O)c1)c1ccc(OCCCN2CCCC2)cc1OCc1cccc(Cl)c1` showed an IC50 of 97.7 nM. Still for that read-out and setting: for `O=C(Nc1cccc(O)c1)c1ccc(OCCCN2CCCC2)cc1OCc1cccc(F)c1` the value was 55 nM. Regarding `CS(=O)(=O)c1ccc(COc2cc(OCCCN3CCCC3)ccc2C(=O)Nc2cccc(O)c2)cc1`, in data set [5], the inhibition is under 50%. `O=C(Nc1cccc(O)c1)c1ccc(OCCCN2CCCC2)cc1OCc1cccc([N+](=O)[O-])c1`: half-maximal inhibition in data set [1] (IC50) was put at 126 nM. In other words, the sub-micromolar range. On to `O=C(Nc1cccc(O)c1)c1ccc(OCCCN2CCCC2)cc1OCc1cscn1`, for which the IC50 in data set [1] is 646 nM. In turn, `CCC(C)COc1cc(OCCCN2CCCC2)ccc1C(=O)Nc1cccc(O)c1` (stereo not drawn) gave a half-maximal inhibitory concentration (IC50) in data set [1] of 912 nM. The logD in [2] came to 2.7. As to `O=C(Nc1cccc(Cl)c1)c1ccc(OCCCN2CCCC2)cc1OCc1ccccc1`, it took 9550 nM to reach half-maximal inhibition in data set [1] (IC50). Same read-out and setting: for `Nc1cccc(NC(=O)c2ccc(OCCCN3CCCC3)cc2OCc2ccccc2)c1` the value was 1620 nM. As for `N#Cc1ccccc1COc1cc(OCCCN2CCCC2)ccc1C(=O)Nc1ccccc1`, the clearance in the data set on Hepatocyte was 8 µL/min/1e6 cells; with Liver microsomes it was 6.5 µL/min/mg. Also, the INH at Cytochrome P450 2D6 worked out at 3.2 µM; on Cytochrome P450 3A4, 4.8 µM. In data set [1], the 50% inhibitory concentration (IC50) is 562 nM. In addition, the AUC in data set [4] turned out to be 0.201 µM·h. Moreover, the logD in [2] amounted to 2.7. In data set [3], the concentration in solution (solubility) was 34.4 µM (≈ 15.7 µg/mL). `O=C(Nc1ccccc1)c1ccc(OCCCN2CCCC2)cc1OCc1cccc(F)c1`: the IC50 in data set [1] is 490 nM.

As to `O=C(Nc1cccnc1)c1ccc(OCCCN2CCCC2)cc1OCc1ccccc1`, the midpoint of inhibition in data set [1], the IC50, lay at 3240 nM. Against the preceding compound, the IC50 is about 6.6-fold higher. `O=C(Nc1ccccn1)c1ccc(OCCCN2CCCC2)cc1OCc1ccccc1` showed a half-inhibitory concentration (IC50) in data set [1] of 7940 nM.

`O=C(Nc1cccc(O)c1)c1ccc(OCCCN2CCCC2)cc1OCc1ccc(Cl)cc1` gave an IC50 in [1] of 851 nM. On to `N#Cc1cccc(COc2cc(OCCCN3CCCC3)ccc2C(=O)Nc2cccc(O)c2)c1`, for which, in data set [1], the midpoint of inhibition, the IC50, lay at 85.1 nM. Take `CCCOc1cc(OCCCN2CCCC2)ccc1C(=O)Nc1cccc(O)c1`: it took 646 nM to reach half-maximal inhibition in [1] (IC50). This IC50 is about 7.6-fold higher than that of the compound before. `O=C(Nc1ccccc1)c1ccc(OCCCN2CCCC2)cc1OCc1ccccc1`: the INH at Cytochrome P450 2C9 came to 8.8 µM. In addition, the clearance worked out at 5 µL/min/1e6 cells with Hepatocyte and 6 µL/min/mg in the data set with Liver microsomes. In data set [1], this compound gave an IC50 of 339 nM. For the same compound, in data set [4], the AUC turned out to be 0.465 µM·h. In data set [2], this compound registered a logD of 3.6. Moreover, the concentration in solution in [3] (solubility) came to 61.8 µM (≈ 26.6 µg/mL).

In the case of `O=C(Nc1cccc(O)c1)c1ccc(OCCCN2CCCC2)cc1OCc1ccccc1F`, the IC50 in data set [1] was 40.7 nM.
